According to ChEMBL document CHEMBL3259528, “Exploring 5-nitrofuran derivatives against nosocomial pathogens: synthesis, antimicrobial activity and chemometric analysis” (2014):
≈ marks a conversion by molar mass, not a printed value. Calls of active or inactive are those of the source. The rule behind the calls is not given here.

Key:
Staphylococcus aureus [1] = experiment: Antimicrobial activity against Staphylococcus aureus ATCC 29213 after 18 hrs by modified broth microdilution method; format: functional
Method in brief: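 PGI90, the concentration giving 90% growth inhibition, fitted with an exponential growth curve from at least seven concentrations of the MIC assay. Inhibition % = [(Ac − Ap)/Ac] × 100 from A620 of drug-free control versus drug-treated culture. Checked by a modified broth microdilution (Phase 2).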

Escherichia coli [2] = experiment: Antimicrobial activity against Escherichia coli ATCC 25922 at 128 uM after 24 to 48 hrs by two-fold broth microdilution method; format: functional, organism-based
Method in brief: (§1)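 Antibacterial microdilution in CAMH, inoculum 0.5 McFarland diluted in saline/CAMH, 35 °C for 18 h, with further reads at 24 and 48 h. Activity is scored at the maximum tested concentration, 128 µM. Triplicate.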

Klebsiella pneumoniae [3] = experiment: Antimicrobial activity against Klebsiella pneumoniae ATCC 700603 at 128 uM after 24 to 48 hrs by two-fold broth microdilution method; format: functional, organism-based; method in brief: as §1
Enterobacter cloacae [4] = experiment: Antimicrobial activity against Enterobacter cloacae ATCC 23355 at 128 uM after 24 to 48 hrs by two-fold broth microdilution method; format: functional, organism-based; method in brief: as §1
Enterococcus faecalis [5] = experiment: Antimicrobial activity against Enterococcus faecalis ATCC 29212 at 128 uM after 24 to 48 hrs by two-fold broth microdilution method; format: functional, organism-based; method in brief: as §1
Candida albicans [6] = experiment: Antimicrobial activity against Candida albicans ATCC 537Y at 64 uM after 48 hrs by two-fold broth microdilution method; format: functional, organism-based
Method in brief: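 Single top concentration of the antifungal microdilution: RPMI 1640, inoculum 0.5 McFarland diluted in saline/RPMI, 35 °C for 48 h. Activity is judged at the highest tested level, 64 µM. Run in triplicate.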

Staphylococcus aureus [7] = experiment: Antimicrobial activity against Staphylococcus aureus ATCC 29213 after 24 to 48 hrs by two-fold broth microdilution method; format: functional
Serratia marcescens [8] = experiment: Antimicrobial activity against Serratia marcescens ATCC 14576 at 128 uM after 24 to 48 hrs by two-fold broth microdilution method; format: functional, organism-based; method in brief: as §1
Enterococcus faecalis [9] = experiment: Antimicrobial activity against Enterococcus faecalis ATCC 29212 after 24 to 48 hrs by two-fold broth microdilution method; format: functional
Escherichia coli [10] = experiment: Antimicrobial activity against Escherichia coli ATCC 25922 after 24 to 48 hrs by two-fold broth microdilution method; format: functional
Enterobacter cloacae [11] = experiment: Antimicrobial activity against Enterobacter cloacae ATCC 23355 after 24 to 48 hrs by two-fold broth microdilution method; format: functional
Staphylococcus aureus [12] = experiment: Antimicrobial activity against multidrug-resistant Staphylococcus aureus VISA3 […] by two-fold broth microdilution method; format: functional
Serratia marcescens [13] = experiment: Antimicrobial activity against Serratia marcescens ATCC 14576 after 24 to 48 hrs by two-fold broth microdilution method; format: functional
Klebsiella pneumoniae [14] = experiment: Antimicrobial activity against Klebsiella pneumoniae ATCC 700603 after 24 to 48 hrs by two-fold broth microdilution method; format: functional
Method in brief: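 Two-fold serial dilutions in cation-adjusted Mueller–Hinton broth per CLSI M100-S2. Stocks in DMSO/CAMH 1:10 v/v. Range 2.0–128 µM. Inoculum set to 0.5 McFarland, then diluted in saline and CAMH. Incubated at 35 °C for 18 h. MIC is the lowest concentration with no visible growth. Plates also read at 24 and 48 h as sterility control. Triplicate.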

Candida albicans [15] = experiment: Antimicrobial activity against Candida albicans ATCC 537Y after 48 hrs by two-fold broth microdilution method; format: functional
Method in brief: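 Two-fold serial dilutions in RPMI 1640 per CLSI M27-A2. Stocks in DMSO/RPMI 1:20 v/v. Test range 1.0–64 µM. Inoculum set to 0.5 McFarland, then diluted in saline and RPMI 1640. Plates held at 35 °C for 48 h. MIC is the lowest concentration giving prominent growth reduction. Run in triplicate.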

| MIC (Enterococcus faecalis [9]) [µM] | MIC (Escherichia coli [10]) [µM] | SMILES | log(1/MIC>90) (Staphylococcus aureus [1]) | Activity (Escherichia coli [2]) | Activity (Klebsiella pneumoniae [3]) | Activity (Enterobacter cloacae [4]) | Activity (Enterococcus faecalis [5]) | Activity (Candida albicans [6]) | MIC (Staphylococcus aureus [7]) [µM] | MIC90 (Staphylococcus aureus [7]) [µM] | Activity (Serratia marcescens [8]) | MIC (Staphylococcus aureus [12]) [µM] | also measured |
| --- | --- | --- | --- | --- | --- | --- | --- | --- | --- | --- | --- | --- | --- |
|  |  | O=C(N/N=C/c1ccc([N+](=O)[O-])o1)c1ccc(Br)cc1 | 5.35 | inactive | inactive | inactive | inactive | inactive | 2 (≈ 0.676 µg/mL) | 4.5 (≈ 1.52 µg/mL) | inactive |  |  |
| 4 (≈ 1.1 µg/mL) | 8 (≈ 2.19 µg/mL) | Nc1ccc(C(=O)N/N=C/c2ccc([N+](=O)[O-])o2)cc1 | 5.32 |  | inactive |  |  | inactive | 2 (≈ 0.548 µg/mL) | 4.77 (≈ 1.31 µg/mL) | inactive |  | MIC90 (Enterococcus faecalis [9]): 5.63 µM (≈ 1.54 µg/mL); MIC90 (Escherichia coli [10]): 15.9 µM (≈ 4.36 µg/mL); MIC (Enterobacter cloacae [11]): 4 µM (≈ 1.1 µg/mL); MIC90 (Enterobacter cloacae [11]): 6.8 µM (≈ 1.86 µg/mL) |
|  |  | NS(=O)(=O)c1ccc(C(=O)N/N=C/c2ccc([N+](=O)[O-])o2)cc1 | 5.08 | inactive | inactive | inactive | inactive | inactive | 4 (≈ 1.35 µg/mL) | 8.34 (≈ 2.82 µg/mL) | inactive |  |  |
| < 20 | < 20 | C[C@H]1COc2c(N3CCN(C)CC3)c(F)cc3c(=O)c(C(=O)O)cn1c23 [LEVOFLOXACIN] |  |  |  |  |  |  | < 20 |  |  |  | MIC (Serratia marcescens [13]): < 20 µM; MIC (Klebsiella pneumoniae [14]): < 20 µM; MIC (Enterobacter cloacae [11]): < 20 µM |
| 32 (≈ 9.1 µg/mL) | 64 (≈ 18.2 µg/mL) | N#Cc1ccc(C(=O)N/N=C/c2ccc([N+](=O)[O-])o2)cc1 | 5.27 |  | inactive | inactive |  | inactive | 4 (≈ 1.14 µg/mL) | 5.35 (≈ 1.52 µg/mL) |  |  | MIC90 (Enterococcus faecalis [9]): 40.4 µM (≈ 11.5 µg/mL); MIC (Serratia marcescens [13]): 64 µM (≈ 18.2 µg/mL); MIC90 (Serratia marcescens [13]): 111 µM (≈ 31.5 µg/mL); MIC90 (Escherichia coli [10]): 97.3 µM (≈ 27.7 µg/mL) |
|  |  | CN[C@H](CC(C)C)C(=O)N[C@H]1C(=O)N[C@@H](CC(N)=O)C(=O)N[C@H]2C(=O)N[C@H]3C(=O)N[C@H](C(=O)N[C@H](C(=O)O)c4cc(O)cc(O)c4-c4cc3ccc4O)[C@H](O)c3ccc(c(Cl)c3)Oc3cc2cc(c3O[C@@H]2O[C@H](CO)[C@@H](O)[C@H](O)[C@H]2O[C@H]2C[C@](C)(N)[C@H](O)[C@H](C)O2)Oc2ccc(cc2Cl)[C@H]1O [VANCOMYCIN] |  |  |  |  |  |  | < 20 |  |  | 2 (≈ 2.9 µg/mL) |  |
|  |  | CC(=O)N1N=C(c2ccc(Br)cc2)OC1c1ccc([N+](=O)[O-])o1 (stereo not drawn) | 5.29 | inactive | inactive | inactive |  | inactive | 4 (≈ 1.52 µg/mL) | 5.13 (≈ 1.95 µg/mL) | inactive | 8 (≈ 3.04 µg/mL) |  |
|  |  | O=C(N/N=C/c1ccc([N+](=O)[O-])o1)c1ccc([N+](=O)[O-])cc1 | 5.48 | inactive | inactive | inactive | inactive | inactive | 2 (≈ 0.608 µg/mL) | 3 (≈ 0.913 µg/mL) | inactive | 4 (≈ 1.22 µg/mL) |  |
|  |  | O=C(N/N=C/c1ccc([N+](=O)[O-])o1)c1ccc(I)cc1 | 5.56 | inactive | inactive | inactive | inactive | inactive | 2 (≈ 0.77 µg/mL) | 2.78 (≈ 1.07 µg/mL) | inactive | 2 (≈ 0.77 µg/mL) |  |
|  |  | CC(=O)N1N=C(c2ccc(Cl)c(Cl)c2)OC1c1ccc([N+](=O)[O-])o1 (stereo not drawn) | 5.33 | inactive | inactive | inactive |  | inactive | 4 (≈ 1.48 µg/mL) | 4.63 (≈ 1.71 µg/mL) | inactive | 4 (≈ 1.48 µg/mL) |  |

| SMILES | MIC (Enterococcus faecalis [9]) [µM] | MIC (Escherichia coli [10]) [µM] | log(1/MIC>90) (Staphylococcus aureus [1]) | Activity (Escherichia coli [2]) | Activity (Klebsiella pneumoniae [3]) | Activity (Enterobacter cloacae [4]) | Activity (Enterococcus faecalis [5]) | Activity (Candida albicans [6]) | MIC (Staphylococcus aureus [7]) [µM] | MIC90 (Staphylococcus aureus [7]) [µM] | Activity (Serratia marcescens [8]) | MIC (Staphylococcus aureus [12]) [µM] | also measured |
| --- | --- | --- | --- | --- | --- | --- | --- | --- | --- | --- | --- | --- | --- |
| CCCOc1ccc(C(=O)N/N=C/c2ccc([N+](=O)[O-])o2)cc1 | 64 (≈ 20.3 µg/mL) | 64 (≈ 20.3 µg/mL) | 5.61 |  |  |  |  |  | 2 (≈ 0.635 µg/mL) | 2.47 (≈ 0.784 µg/mL) |  | 4 (≈ 1.27 µg/mL) | MIC90 (Enterococcus faecalis [9]): 73.5 µM (≈ 23.3 µg/mL); MIC (Serratia marcescens [13]): 64 µM (≈ 20.3 µg/mL); MIC90 (Serratia marcescens [13]): 66.7 µM (≈ 21.2 µg/mL); MIC (Klebsiella pneumoniae [14]): 64 µM (≈ 20.3 µg/mL); MIC90 (Klebsiella pneumoniae [14]): 71.5 µM (≈ 22.7 µg/mL); MIC90 (Escherichia coli [10]): 65.8 µM (≈ 20.9 µg/mL); MIC90 (Enterobacter cloacae [11]): 69.8 µM (≈ 22.2 µg/mL); MIC (Candida albicans [15]): 32 µM (≈ 10.2 µg/mL); MIC90 (Candida albicans [15]): 40.8 µM (≈ 12.9 µg/mL) |
